PMC6497404 (Vaccine, 2019)

Assays:
BALB/c mice = test: Serum antibody ELISA after immunization with antigen-pulsed dendritic cells; type: in vivo, mouse; conditions: after first booster; mimotope-pulsed DCs i.p.; sera diluted 1:200
How it was run: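 Female BALB/c mice, 5–7 weeks old. Bone-marrow DCs pulsed with peptide antigen (1 μM) on day 6, matured with PGE₂ (10⁻⁷M) plus LPS (2 μg/ml) for 24h from day 7, washed on day 9. 5 × 10⁵ DCs in DPBS given i.p., with i.p. boosts of fresh pulsed DCs without adjuvant at days 14 and 28. Controls received DCs or DPBS. Sera diluted 1:200 and tested by ELISA.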

[1] = test system: C. albicans SC5314 (disseminated candidiasis in BALB/c mice); test: Active vaccination; type: in vivo, Candida albicans; conditions: mimotope-pulsed DCs; lethal i.v. challenge; extended observation

Sequence	Antibody ELISA titers in immune sera against the mimotope (BALB/c mice)	Protection against disseminated candidiasis (mimotope vaccination) [1]
HYKTYGGYW [PS31]	highest	
SWYEGLRLI [PS55]		neither of the two other mimotopes PS55 or PS76 induced protection
SYLTTGGFW [PS28]	highest	
WVPPGSWYL [PS2]	highest	
YRQFVTGFW [PS76]		neither of the two other mimotopes PS55 or PS76 induced protection
